proCasp3 act = procaspase-3 (human) activation; P42574; recombinant procaspase-3 D3A, Ac-DEVD-pNA absorbance 405 nm; activation, % at 8.5 µM; 330,000 tested, 0.11% active; AID 463141;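 active means activation above the mean of all tested compounds plus 3 SD, cut at about 21% in these data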;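 further: 0% = DMSO alone and 100% = DMSO wells spiked with extra 5 µM PC-3 D3A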
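Assay system: Procaspase-3 D3A mutant, all three cleavage aspartates alanine. Buffer or medium: Zinc-free HEPES saline buffer with Triton X-100. Times: 1 h compound preincubation, 2 h substrate hydrolysis at 25 °C. Measured by: 405 nm absorbance of p-nitroaniline, reads at 0 and 120 min. Read-out basis: percent activation relative to control range. Replicates: singlicate.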
PLC-beta3 inh = blocks human PLC-beta3 enzyme activity. Q01970. Purified PLC-beta3, fluorogenic substrate, fluorescence. inhibition, % at 12.2 µM. 370,000 tested, 0.18% active. AID 720704; in the data active means inhibition above about 11%;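 further: 0% = median of compound wells on plate and 100% = full blocker control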
PLC-gamma1 inh = inhibitors of human phospholipase C gamma1. AID 720700. P19174. inhibition, % at 12.2 µM. 370,000 tested, 0.84% active. purified PLC-gamma1, fluorogenic substrate, fluorescence; in the data active means inhibition above about 9.5%
procasp7 counter = counter-screen: procaspase-7 (human) activation. P55210. recombinant procaspase-7, Ac-DEVD-pNA absorbance 405 nm; D23A/D198A/D206A triple mutant, cannot self-cleave; scale: DMSO 0, 5 µM enzyme 100. activation, % at 8.5 µM. 330,000 tested, 0.093% active. AID 463210;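 active means percent activation above the screen-wide mean plus 3 SD, cut at about 25% in these data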
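System: Procaspase-7 triple mutant (PC-7 D3A); measure: % activation from two-timepoint absorbance difference, scaled to controls; times: 1 h compound preincubation, 2 h substrate cleavage, 25 °C; also added: Ac-DEVD-pNA substrate, 400 µM as added; measured by: Epi-absorbance of released pNA at 405 nm, two timepoints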
sPLA2-III inh = Inhibits HGIII-sPLA2 liposome hydrolysis, primary screen | Q9NZ20 | QFRET BODIPY PC-A2 liposome hydrolysis, fluorescence | inhibition, % at 12.2 µM | 370,000 tested, 0.56% active | AID 743126;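 active means inhibition above mean plus 3 SD of compounds lying within the high and low control bounds, cut at about 19% in these data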;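 further: 0% = median of test compound wells and 100% = no enzyme DMSO wells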
sPLA2 confirm = human GIII-sPLA2 inhibition, confirmation; shares compounds with sPLA2-III inh; recombinant hGIII-sPLA2, BODIPY PC-A2 QFRET fluorescence; inhibition, % at 12.2 µM; 2,000 tested, 34% active;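 active means mean inhibition across triplicates above the hit cutoff set in the earlier primary screen, cut at about 19% in these data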;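 further: 0% = enzyme with DMSO and 100% = DMSO wells lacking enzyme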
BODIPY interf = optically interferes with 535nm fluorescence in sPLA2 counter-screen; 2,000 tested, 8.5% active; BODIPY FL product fluorescence interference, QFRET; inhibition, % at 12.2 µM; shares compounds with sPLA2-III inh; AID 743282;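 active means average inhibition above the solvent-only control mean plus 3 SD, cut at about 6% in these data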;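 further: 0% = DMSO with substrate plus product and 100% = DMSO with substrate alone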
* = called active by the depositor; nt = not tested or not shown. A selection: hits, their analogues and other compounds. The true share with any hit is near 1.6%.

SMILES	proCasp3 act	PLC-beta3 inh	PLC-gamma1 inh	procasp7 counter	sPLA2-III inh	sPLA2 confirm	BODIPY interf
Cc1cccc(C(=O)OC(C)C(=O)N2CCN(Cc3ccccc3)CC2)c1 (stereo unspecified)	nt	-4	2	nt	3	nt	nt
COc1ccc(CN2CCNC(=O)C2CC(=O)NC2CCCCCCC2)cc1C (stereo unspecified)	-2	-11	-2	11	-11	nt	nt
O=C(CN1c2ccccc2Sc2ccccc21)NNC(=S)Nc1ccc(Cl)cc1	2	-5	2	-1	28*	7	18*
O=C(NNC(=S)NC(=O)c1ccccc1[N+](=O)[O-])c1ccc(Cl)cc1Cl	-5	0	1	-6	14	nt	nt
CCCC(=O)NC(c1ccc(OC)cc1)c1ccc2cccnc2c1O (stereo unspecified)	2	-31	-17	-1	24*	15	-9
C=CCN1C(=O)/C(=C2/Sc3ccc(OC)cc3N2C)SC1=Nc1ccccc1	2	-4	5	11	94*	4	-4
Cc1ccccc1CC(=O)Nc1nnc(-c2cccnc2)s1	nt	1	-2	nt	2	nt	nt
O=C(NC1CCCC1)c1cc(=O)[nH]c2ccccc12	-11	-37	-28	-1	2	nt	nt
Cc1cccc(-c2nnn3c2nc(NCCc2ccc(S(N)(=O)=O)cc2)c2ccccc23)c1	7	-128	-132	10	22*	-6	-2
COc1ccc([N+](=O)[O-])cc1NC(=O)C(C)c1ccccc1 (stereo unspecified)	1	3	4	-7	1	nt	nt
CCOC(=O)CN(C(=O)CNC(=O)c1cccs1)C(C(=O)NC1CCCCC1)c1cccnc1 (stereo unspecified)	-11	2	7	6	2	nt	nt
O=C(CN1CCN(C2CCCCC2)CC1)NCCC1=CCCCC1	9	2	4	1	20*	4	-19
CCn1c(=O)cc(OCC(=O)NCCCN2CCCC2=O)c2ccccc21	8	-42	-20	-1	6	nt	nt
Cc1cc(C)n2nc(C(=O)NCC(=O)Nc3ccc(F)c(F)c3)nc2n1	4	-4	2	2	1	nt	nt
Cc1ccc2cccc(S(=O)(=O)N3CCCc4ccccc43)c2n1	0	-1	3	3	-8	nt	nt
COc1ccccc1CNC(=O)CN(C)CC(=O)Nc1ccc(F)c(F)c1F	4	-2	7	-9	0	nt	nt
Nc1ccc2c(c1)C(=O)c1cc(Cl)c(Cl)cc1-2	nt	0	0	nt	31*	35*	14*
Oc1ccc(-c2csc(Nc3cccc4ccccc34)n2)cc1O	-15	-30	-17	-30	21*	9	11*
Cc1cc2nc(/N=C(\N)NC(=O)N3c4ccccc4Sc4ccccc43)nc(C)c2cc1C	0	-39	-16	5	21*	2	0
C[C@@H](c1ccccc1)N1C[C@H](COCc2ccccc2)Oc2cc(N3CC[C@H](N(C)C)C3)ccc2S1(=O)=O	nt	1	0	nt	-4	nt	nt
CC1CCCC(NC(=O)COC(=O)/C=C/c2ccc([N+](=O)[O-])cc2)C1C (stereo unspecified)	8	-4	4	2	19*	-6	-11
COc1cccc2sc(NNC(=O)COc3ccccc3)nc12	-11	-10	-5	-8	23*	16	-3
N/C(=N\OC(=O)CCC1CCCC1)c1cccc([N+](=O)[O-])c1	4	-2	-2	-10	21*	6	-8
Nc1ccc(Oc2cc(N)cc(Oc3ccccc3)c2)cc1	3	-3	5	0	23*	10	-2
O=C(NNc1nc(-c2ccccc2)cs1)c1ccc(F)cc1	-17	-30	-13	-24	36*	46*	11*
SMILES	proCasp3 act	PLC-beta3 inh	PLC-gamma1 inh	procasp7 counter	sPLA2-III inh	sPLA2 confirm	BODIPY interf
Cc1ccc2c(c1)C1CS(=O)(=O)N(CCc3ccccc3)C(=O)N1C2 (stereo unspecified)	nt	2	8	nt	19*	2	-9
CC(Oc1cccc(Cl)c1)C(=O)Nc1cc(S(=O)(=O)N2CCOCC2)ccc1N1CCCC1 (stereo unspecified)	11	2	1	5	-1	nt	nt
Cc1ccc(C)c(N2CCN(C(=O)c3ccc4nc(-c5ccco5)c(-c5ccco5)nc4c3)CC2)c1	-39	-92	-61	-39	20*	6	-23
Cc1cccc(NC(=O)NNC(=O)c2ccc3ccccc3c2)c1	nt	-8	-3	nt	0	nt	nt
O=C(NCc1ccccc1)[C@H]1CCCN1C(=O)[C@H]1CCCN1C(=O)c1ccc(Cl)cc1	nt	-1	1	nt	22*	4	-9
COC(=O)N/N=C/c1sc(N2CCCCC2)nc1-c1cccs1	3	-122	-74	-4	1	nt	nt
Oc1ccccc1C=NNC(=S)NC1CC2C=CC1C2 (stereo unspecified)	nt	-172	-127	nt	21*	24*	6
O=C(Nc1ccc(N2CCCC2)cc1)c1cccc(Cl)c1	3	-12	-1	12	24*	25*	-1
O=C1C2C(C(=O)N1/N=C/c1cc([N+](=O)[O-])ccc1O)C1C=CC2C12CC2 (stereo unspecified)	2	-2	-1	-6	5	nt	nt
CCOC(=O)/C(C#N)=C1/C=CN(Cc2ccccc2)C=N1	5	11	9	1	1	nt	nt
CC(C)CN(C(=O)CN1C(=O)C2CCCCC2C1=O)c1c(N)n(Cc2ccccc2)c(=O)[nH]c1=O (stereo unspecified)	3	-10	-2	7	-5	nt	nt
O=C(COC(=O)c1ccc(Cl)cc1[N+](=O)[O-])NCc1ccco1	-11	-8	0	1	14	nt	nt
CCn1cc(C2C3=C(CC(C)(C)CC3=O)N(c3ccc(C)cc3)C3=C2C(=O)CC(C)(C)C3)c(C)n1	nt	-14	-4	nt	20*	-3	-12
CC(=O)c1cccc(NC(=O)C2=CN3CCS(=O)(=O)N=C3C=C2)c1	5	-31	-19	-2	20*	-5	-7
O=c1c2ccccc2ncn1CCOc1ccccc1[N+](=O)[O-]	-3	2	3	8	-4	nt	nt
O=C1CN(C(=O)c2ccccc2C(=O)O)c2ccccc2N1	0	-34	-19	-7	8	nt	nt
S=c1nc[nH]c2c1[nH]c1ccc(Cl)cc12	0	-17	-7	-4	20*	14	3
Brc1ccc(C=Nc2ccc3c(c2)OCCOCCOCCO3)s1	0	-4	-2	2	24*	6	-9
c1ccc(-c2nccnc2-c2ccccc2)cc1	0	-6	5	6	22*	3	-4
